Data reported in PubChem BioAssay AID624064 (Broad Institute, 2012).
The source made the active and inactive calls.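 How the source made its calls: active means fitted curve reaching 35% inhibition at both 405 and 600 nm absorbance, in duplicate, within twice the top valid dose; inactive means the rest, including signal rising instead of falling.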

System: not listed separately
Experiment: P. aeruginosa growth delay under iron chelation, dose response, whole organism, OD600, EDDHA, dry powder, set 7 (AID 624064)
Conditions: P. aeruginosa growth with EDDHA, OD600, 24-30 h; at 120 µM (top of the series)
Summary of the method: (§1)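 Material: Pseudomonas aeruginosa whole cells, strain ATCC 15692. Quantity: bacterial inoculum at final OD600 of 0.0000005. Buffer or medium: succinate M9 medium, pH 7.0, iron-limited with 2 µM EDDHA (final). Times: 24-30 h exposure at 37 °C. Signal: absorbance at 600 nm (optical density).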

Row | SMILES | activity change, negative = inhibition
1 | N#CC1c2ccc(Cl)cc2CCc2cccnc21 (stereo not given) | 31.2% (inactive)
2 | COCCNC(C#N)c1ccc(Cl)cc1 (stereo not given) | -0.512% (inactive)
3 | N#CC(c1ccc(C(F)(F)F)c(Cl)n1)c1ccccc1OC(F)(F)F (stereo not given) | -8.43% (inactive)
4 | CCCCC(C#N)c1ccc(Cl)cc1 (stereo not given) | 13.2% (inactive)
5 | Clc1ccc(C(c2cccc(Cl)n2)c2nn[nH]n2)cc1 (stereo not given) | 11.3% (inactive)
6 | COCCC(C#N)c1ccc(Cl)cc1 (stereo not given) | -16.8% (inactive)
7 | N#CC(c1ccc(F)cc1)c1cccc(Cl)n1 (stereo not given) | -35.8% (inactive)
8 | CN(C)CCCC(C#N)c1ccc(Cl)cc1 (stereo not given) | -12.9% (inactive)
9 | COCCOCCC(C#N)c1ccc(F)cc1 (stereo not given) | -18.1% (inactive)
10 | CCCCC(C#N)c1ccccn1 (stereo not given) | 11% (inactive)
11 | CCCCC(C#N)c1ccc(F)cn1 (stereo not given) | -4.82% (inactive)
12 | N#CC(c1ccc(Cl)cc1)c1ccccn1 (stereo not given) | -30.8% (inactive)
13 | N#CC(c1ccc(Cl)cc1)N1CCCC1 (stereo not given) | -7.6% (inactive)
14 | COCCOCCC(C#N)c1ccc(Cl)cc1 (stereo not given) | 2.11% (inactive)
15 | CCCCC(C#N)c1ccc(Cl)cn1 (stereo not given) | -2.96% (inactive)
16 | CCCCC(c1ccc(Cl)cc1)c1nn[nH]n1 (stereo not given) | -5.82% (inactive)
17 | N#Cc1cccc(C(C#N)c2ccc(F)cc2)n1 (stereo not given) | -25.4% (inactive)
18 | COCCC(C#N)c1ccc(F)cc1 (stereo not given) | -1.09% (inactive)
19 | CN(C)CCCC(C#N)c1ccc(F)cc1 (stereo not given) | -34.3% (inactive)

System: P. aeruginosa growth with EDDHA, OD600, 24-30 h
Experiment: as above
Conditions: not given
Summary of the method: as §1

Row | SMILES | AC35
20 | CCCCC(C#N)c1ccc(F)cc1 (stereo not given) | > 120 µM (inactive)
